# This is one part of a sample in which hits are shown more often than they occur.
# Calb FLC: affects C. albicans growth with fluconazole | C. albicans CaCi-2 (fluconazole-resistant clinical isolate) + fluconazole, Alamar Blue growth, 48 h | growth inhibition, % (no concentration beside the values) | 300,000 tested, 0.57% active;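 active = growth inhibition above about 58% in most replicates, limit read from the data, passing the limit was not always enough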;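 also: all wells also contain fluconazole at 8 µg/ml as a sub-toxic cotreatment; 0% = median of DMSO wells and 100% = median of geldanamycin control wells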
# NALP3 yeast inh: inhibitors of NALP3 inflammasome in yeast; inhibition, % at 10 µM; AID 2825; Yeast reconstituted NLRP3/ASC/caspase-1, beta-gal luminescence, 24 h; 330,000 tested, 0.39% active;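 active = inhibition of 50% or more; inactive = inhibition below 50%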;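 also: plate controls were induced DMSO wells for no effect and uninduced yeast grown without galactose for full effect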
# NALP1 yeast inh: blocks the NALP1 inflammasome reconstituted in yeast | 280,000 tested, 0.61% active | S. cerevisiae NALP1/ASC/caspase-1 growth, X-gal OD620, 72 h | inhibition, % at 10 µM; in the data active = inhibition mostly above about 24%, no sharp cut-off; inactive = mostly below about 32%
# T cruzi repl: T. cruzi replication inhibition | T. cruzi beta-gal in NIH3T3, luminescence, 90 h | inhibition, % (concentration not given with the values) | 300,000 tested, 1.4% active;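 active = mean inhibition across valid replicates above about 55%, limit read from the data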;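 also: signal also drops with host cell toxicity which is not excluded here; 0% = plate median of DMSO wells and 100% = zero luminescence signal; higher percent means less beta-gal luminescence so fewer parasites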
#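 Test system: β-gal T. cruzi (Tulahuen C4) inside NIH/3T3 cells / Quantity: 5,000 cells/well / Measured by: luminescence from GalScreen with 0.05% NP40, read after 60 min / Medium: DMEM plus 2% FBS / Measure: parasite load inhibition, % / Reagent: Tulahuen C4 trypomastigotes, 5000/well / Schedule: co-culture of at least 90 h after 3 h attachment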
# L major viab: inhibitors of Leishmania major promastigote growth; inhibition, % at 10 µM; AID 1063; 200,000 tested, 9% active; Leishmania major promastigotes, resazurin fluorescence viability; in the data active = inhibition above about 50%;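 also: promastigotes grown with compound for 44 hours at 28 °C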
# PolyA inhibitor: yeast polyadenylation inhibition. 300,000 tested, 0.02% active. activity score, % at 12 µM. S. cerevisiae SKY197-pL101 polyadenylation reporter, beta-gal luminescence; efflux-impaired pdr1/pdr3 knockout yeast; score 100 = 6 SD above DMSO;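 active = lowest replicate activity score at least 50, where 100 means six control SD above control mean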;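 also: yeast exposed to compound for 9 h at 30 °C; higher score means more reporter readthrough which indicates perturbed polyadenylation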
# The depositor's hits bear a star; ? = inconclusive; / = no result shown.
SMILES,Calb FLC,NALP3 yeast inh,NALP1 yeast inh,T cruzi repl,L major viab,PolyA inhibitor
Cc1c(NC(=O)c2ccc(-c3ccc([N+](=O)[O-])cc3Cl)o2)c(=O)n(-c2ccccc2)n1C,13,16,-6,56*,16,-14
Cc1cc2c(cc(C(=O)NCCCN3CCOCC3)n2Cc2ccc(Cl)cc2)o1,-4,-5,/,-10,99*,-5
COc1cc(Cl)c(C)cc1NC(C)C(=O)Nc1cc(C(F)(F)F)ccc1N1CCOCC1 (stereo unspecified),3,6,35,8,6,6
CS/C(=N\NC(N)=O)c1ccccc1,-6,-4,18,-13,48,13
Cc1cccc(C(C)C)c1NC(=O)CN(C)Cc1cccc(F)c1,19,8,32,-7,72*,7
CCOc1ccc(-c2c(C(=O)N/N=C/c3cccc(Br)c3)nnn2-c2nonc2N)cc1,0,7,37*,15,/,11
Cc1nnc(SCc2nc3ccccc3s2)n1-c1ccccc1,-9,14,5,30,-5,11
CC(NCc1cc(Br)ccc1OCC(=O)NCc1ccccc1)c1ccccc1 (stereo unspecified),?,30,10,60*,98*,7
CCn1ncc(C(=O)Nc2cccc(Cl)c2)c1C,-37,8,45*,-17,-1,1
COc1ccc(C2=NNC(=Nc3cc(S(=O)(=O)N(C)C)ccc3C)SC2)c(OC)c1,-5,4,12,72*,/,14
Cc1ccc(NCc2ccccc2O)cc1,-6,-19,18,4,1,-6
Cc1cccc(NC(c2ccc(O)cc2)c2ccc3ccc(C)nc3c2O)n1 (stereo unspecified),63,-1,-17,-5,-6,-18
O=C(Nc1cccc(Cl)c1)Nc1ccccc1-n1ccnc1,-15,14,-2,57*,74*,1
CCC1(C)CC(CCNS(=O)(=O)c2ccc(C)cc2)(c2ccc(C)cc2)CCO1 (stereo unspecified),-3,9,14,31,52*,-14
COc1ccc(Cl)cc1NC(=O)c1[nH]nc(OC)c1[N+](=O)[O-],15,-4,10,35,53*,0
O=C(COc1ccc(Br)cc1CNC1CCCC1)Nc1ccccc1,-13,31,-9,47,53*,4
O=c1c(CN2CCN(Cc3ccccc3)CC2)coc2ccc(Cl)cc12,-13,13,7,16,76*,13
CCc1nc2ccc(C(=O)N3CCN(c4ccc([N+](=O)[O-])cc4)CC3)cc2nc1CC,11,12,26,18,/,-3
Cc1ccc(C(=O)Nc2ccccc2-c2ccccc2)cc1S(=O)(=O)Nc1cccc(C)c1C,18,15,13,62*,63*,5
CN(CC(=O)Nc1cccc(F)c1)C(=O)C1(c2ccccc2)CC1,/,3,/,/,/,/
C=CCNc1oc(COc2ccc(C)cc2)nc1C#N,18,2,55,-2,4,-1
Cc1cc(C(=O)CSc2nc3ccccc3[nH]2)c(C)n1C,-12,23,/,-10,6,5
COc1ccc(OCCC(=O)NCC23CC4CC(CC(C4)C2)C3)cc1,-44,8,-13,-8,97*,-3
Oc1ccccc1N=Cc1ccc[nH]1,-1,34,14,-41,100*,-13
CC(C)Oc1ccc(C(CC(=O)NCc2ccco2)c2ccccc2)cc1 (stereo unspecified),-24,1,6,/,67*,-8
SMILES,Calb FLC,NALP3 yeast inh,NALP1 yeast inh,T cruzi repl,L major viab,PolyA inhibitor
Cc1ccc(S(=O)(=O)c2c(N)n(CCCN(C)C)c3nc4ccccc4nc23)cc1,13,11,0,21,/,3
Cc1ccc(C)c2[nH]c(=O)c(C(c3nnnn3Cc3ccccc3)N3CCc4ccccc4C3)cc12 (stereo unspecified),-9,15,11,?,73*,-13
COc1ccc(C(=O)NCC(=O)OCC(=O)c2ccc3c(c2)OCCO3)cc1,-20,10,36*,-3,-3,-12
CC1CCCN(C(=O)C2CCN(S(=O)(=O)c3ccccc3)CC2)C1 (stereo unspecified),/,3,/,/,/,/
CCC(C)[C@H](NC(=O)C1CC(=O)N(c2ccc(OC)cc2)C1)C(=O)NC1CCCC1 (stereo partly specified),-29,7,-10,-9,/,12
COc1ccc(C(C(=O)NC2CCCCC2)N(C(=O)CCl)c2ccc(Cl)cc2)cc1 (stereo unspecified),2,1,16,56*,100*,-5
COc1ccc(CNC(=O)/C=C/c2ccco2)cc1OC,5,6,18,3,0,8
COc1ccc(OC)c(CN2CCN(Cc3cccc4ccccc34)CC2)c1,-2,23,19,19,65*,15
CCOc1ccc(S(=O)(=O)n2nc(C)cc2C)cc1,-2,23,5,-10,/,3
Cc1ccc2nc(-c3ccccc3)c(CC(=O)O)c(C(=O)O)c2c1,29,19,-6,7,-6,6
O=[N+]([O-])c1cc(NCCO)c(N2CCCCCC2)c2nonc12,-12,14,2,7,/,-15
CCOc1ccc(-n2c(-c3ccccc3)c[n+]3c2CCCCC3)cc1,87*,0,/,60*,100*,23
CCc1ccc(OC(C)C(=O)Nc2ccc(S(=O)(=O)Nc3nccs3)cc2)cc1 (stereo unspecified),12,20,6,-13,/,1
C=CCN(CC=C)Cc1c(O)ccc2c(=O)c(-c3ccccc3)coc12,94*,16,-2,16,/,10
COCCN1CCN(C(=O)c2ccc3c(c2)S(=O)(=O)c2ccccc2C3=O)CC1,-6,6,/,-27,/,7
Cc1ccc(-c2ccc(S(=O)(=O)Nc3cccnc3)cc2)cc1,7,9,6,12,/,-16
O=C(CN(C1CC1)S(=O)(=O)c1ccc(S(=O)(=O)NC2CCCCC2)cc1)Nc1ccccc1,/,/,-3,/,100*,/
CC(C)(C)c1ccc(C(=O)NCCCNC(=O)c2ccccn2)cc1,6,-3,-7,2,/,-23
C=C1CCC[C@]2(C)C[C@H]3OC(=O)C(CNC(C)(CO)CO)[C@H]3CC12 (stereo partly specified),-14,-68,-3,-34,/,-8
O=c1cc(-c2ccccc2)oc2ccc(O)cc12,-1,14,0,13,/,19
